Measurements reported in PubChem BioAssay AID743061 (The Scripps Research Institute Molecular Screening Center, 2013).

Target: Methionine--tRNA ligase, mitochondrial (Homo sapiens) (UniProt Q96GW9)
Experiment: human mtMetRS tRNA charging inhibition – biochemical, radioactivity, round 1, selectivity assay for T. brucei MetRS inhibitor project, late-stage follow-up (AID 743061);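 also: 0% = DMSO with full reaction and 100% = DMSO wells lacking tRNA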
Conditions: recombinant human mtMetRS, [3H]Met tRNA charging, at 10 µM, stronger effect = higher value
Method in brief: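 Material – recombinant human mitochondrial methionyl-tRNA synthetase (MetRS) · Input – 13 nM enzyme · Also added – 240 nM [3H]methionine with bulk E. coli tRNA acceptor · Compound dosing – 10 and 1 µM · Schedule – 15 min preincubation, 1 h reaction, room temperature · Detection – scintillation counts of TCA-precipitated charged tRNA on filters · Benchmarks – high DMSO, low without tRNA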

| SMILES | inhibition [%] |
| --- | --- |
| Brc1cnc2nc(SCc3nc4ccccc4[nH]3)[nH]c2c1 | -14.2 |
| CCCCCCCCCC1NC(C(=O)O)Cc2c1[nH]c1ccccc21 (stereo not given) | 9.9 |
| O=C1CC(NCCc2ccccc2)C(=O)N1c1ccc(Br)cc1 (stereo not given) | 6.62 |
| O=C(C(=O)N1CCOCC1)c1cn(CC(=O)N2CCCc3ccccc32)c2ccccc12 | 3.68 |
| COc1ccccc1NS(=O)(=O)c1cccc(NC(=O)Nc2ccccc2)c1 | 19.1 |
| O=C(Cn1cc(C(=O)C2CC2)c2ccccc21)Nc1cccc(C(F)(F)F)c1 | 11.9 |
| Clc1ccc(OCCSCc2nc3ccccc3[nH]2)cc1 | -5.52 |
| O=C(NCc1nc2ccccc2[nH]1)C1=C[C@H](C2CC2)C[C@H](OCc2ccc(CO)cc2)O1 | 12.6 |
| Cc1cccc(NC(=O)C2CC(=O)n3c(nc4ccccc43)N2)c1 (stereo not given) | 6.78 |
| COc1ccc(NC(=O)CSc2nnc3c4cc(C)ccc4n(C)c3n2)cc1 | 8.46 |
| CN(Cc1cc(Cl)cc(Cl)c1)[C@H]1C[C@H]2c3[nH]c4ccccc4c3CCN2C(=O)[C@H]1CO | 80.3 |
| Cc1cccc2[nH]c(CCN(C)C(=O)c3cccc(C4CCNC4)c3)nc12 (stereo not given) | -5.77 |
| CCN(CC)C(=O)C(=O)c1cn(CC(=O)Nc2cccc(C(F)(F)F)c2)c2ccccc12 | 40.8 |
| Cc1ccc(C(=O)NCCc2nc3ccccc3[nH]2)cc1[N+](=O)[O-] | 7.36 |
| CC(C)(C)[C@@H]1C=C(C(=O)NCc2nc3ccccc3[nH]2)O[C@H](OCc2ccc(CO)cc2)C1 | -5.44 |
| CC(C)c1nc2ccc(C(=O)N(C)CCc3nc4ccc(F)cc4[nH]3)cc2o1 | 0.38 |
| CC1Cc2ccccc2N1C(=O)Cn1cc(C(=O)C(=O)N2CCOCC2)c2ccccc21 (stereo not given) | 7.77 |
| CNC(=S)N(CCc1ccccc1)C1CC(=O)N(c2ccc(Br)cc2)C1=O (stereo not given) | 83.7 |

| SMILES | inhibition [%] |
| --- | --- |
| COc1ccccc1NC(=O)CSc1nnc2c(n1)[nH]c1ccc(C)cc12 | 7.39 |
| O=C(NCCc1nc2ccccc2[nH]1)c1ccc(Cl)cc1Cl | 48.7 |
| Clc1ccc(-c2nnc(SCc3nc4ccccc4[nH]3)o2)c(Cl)c1 | 41.9 |
| O=C(NCCc1nc2ccccc2[nH]1)c1ccc(Cl)c([N+](=O)[O-])c1 | 25.5 |
| CCO[C@@H]1OC(C(=O)NCc2nc3ccccc3[nH]2)=C[C@H](c2ccc(Br)cc2)[C@H]1CCCO | -6.53 |
| CCN(CCc1nc2ccc(C)cc2[nH]1)C(=O)c1ccc2ncccc2c1 | 1.1 |
| COc1ccccc1-n1c(SCC(=O)Nc2ccc(Cl)cc2)nc(O)c(Cc2ccccc2)c1=O | -19.7 |
| O=C(Cn1cc(C(=O)c2ccco2)c2ccccc21)Nc1cccc(C(F)(F)F)c1 | 19.7 |
| O=C(Cn1cc(C(=O)C(=O)N2CCOCC2)c2ccccc21)NCC1CCCO1 (stereo not given) | 5.42 |
| O=C(NCCc1nc2ccccc2[nH]1)c1ccc(Cl)cc1 | 7.1 |
| O=C(NCc1nc2ccccc2[nH]1)C1=C[C@@H](c2csc3ccccc23)C[C@@H](OCCCCO)O1 | 6.67 |
| Oc1c(Cl)cc(Cl)cc1CNc1nc2ccccc2[nH]1 | 31.4 |
| O=C(NCc1nc2ccccc2[nH]1)C1=C[C@H](c2csc3ccccc23)C[C@H](OCCCCO)O1 | 2.21 |
| O=C(NCc1nc2ccccc2[nH]1)C1=C[C@@H](c2ccc(Br)cc2)C[C@@H](OCc2ccc(CO)cc2)O1 | 16.7 |
| CC(=O)N(CCc1ccccc1)C1CC(=O)N(c2ccc(Br)cc2)C1=O (stereo not given) | 2 |
| COc1cccc(NC(=O)CSc2nnc3c(n2)[nH]c2ccc(C)cc23)c1 | 40.4 |
| Cc1[nH]c2ccc(Br)cc2c(=O)c1CN1CCCCCC1 | -11 |
